# Screening results as filed in PubChem BioAssay.
# This is a sample that favours compounds with a hit; in the whole collection about 0.55% have one here.
# V1aR counter: counter-screen for oxytocin receptor agonists: human V1a receptor agonists; activation, % at 3 µM; CHO-V1R cells, Fluo-8 calcium fluorescence, agonist mode; 0% DMSO, 100% 3 nM vasopressin; 0.25% of 320,000 active;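 active = activation above the mean activation of all tested compounds plus 3 SD, per screening run, cut at about 20% in these data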;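 note: signal is peak over basal fluorescence ratio across a 100 second FLIPR read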
# Target sequence (P37288 whole entry, looked up): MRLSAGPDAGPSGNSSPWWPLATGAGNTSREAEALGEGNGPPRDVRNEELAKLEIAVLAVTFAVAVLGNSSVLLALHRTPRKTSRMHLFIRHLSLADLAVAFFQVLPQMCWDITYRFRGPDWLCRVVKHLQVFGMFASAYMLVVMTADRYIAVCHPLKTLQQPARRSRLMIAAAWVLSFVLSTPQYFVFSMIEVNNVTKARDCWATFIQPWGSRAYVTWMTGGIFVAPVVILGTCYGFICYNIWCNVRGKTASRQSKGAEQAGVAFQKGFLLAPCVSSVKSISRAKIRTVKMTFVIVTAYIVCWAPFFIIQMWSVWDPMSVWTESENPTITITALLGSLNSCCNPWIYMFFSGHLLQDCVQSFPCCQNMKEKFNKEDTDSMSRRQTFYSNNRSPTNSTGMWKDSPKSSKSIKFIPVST
# zfTRPN1 agonist: activates the zebrafish TRPN1 channel; HEK293 zebrafish TRPN1-YFP, Fluo-8 calcium fluorescence; 100% = response to 87 µM carbachol; activation, % at 3 µM; 0.18% of 220,000 active;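 active = activation above its plate's cutoff, the mean activation of test wells on that plate plus 3 SD, cut at about 19% in these data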;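 note: 0% = DMSO alone and 100% = 87 µM carbachol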
#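 System: zebrafish TRPN1-YFP in HEK293 cells / Dosing: 3 µM single point / Timing: dye loading 1 h at 37 °C, then 30 min room temperature / Signal: Fluo-8 calcium fluorescence, excitation 470-495 nm, emission 515-575 nm / Read-out basis: percent activation from peak over basal fluorescence ratio, control-normalized / Control set: high carbachol 87 µM, low DMSO alone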
# OXTR potentiate: human OXTR potentiation; activation, % at 3 µM; CHO-OTR cells, Fluo-8 calcium fluorescence, potentiator mode; 0% = oxytocin EC15, 100% = EC100; 0.061% of 320,000 active; P30559; AID 2445;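 active = activation above that plate's cutoff, the mean activation of tested compounds plus 3 SD, cut at about 6.6% in these data, passing the limit was not always enough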;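 note: 100% uses oxytocin at 75 nM as the full agonist control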
#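 Replication – single well per compound, singlicate · Assay system – CHO cell line stably expressing human OTR · Timing – 6 min pre-incubation, 100 s read · Measure – normalized max/min fluorescence ratio, % activation · Doses – 3.0 µM, one dose · Detection – Fluo-8 calcium dye fluorescence · Probe or stimulus – oxytocin near EC15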
# TRPML3 ag: human mucolipin-3 channel agonism. Q8TDD5. HEK293 TRPML3-YFP, Fluo-8 calcium fluorescence; 100% = the carbachol control signal. activation, % at 3 µM. 0.29% of 220,000 active. AID 1448;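 active = activation above its plate's cutoff, the mean activation of the plate's test wells plus 3 SD, cut at about 12% in these data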;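 note: 0% = DMSO only wells and 100% = carbachol wells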
#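 Test system – HEK293 line with stable expression of human TRPML3-YFP channel · Control set – carbachol 87 µM final as high control (100%), DMSO as low control (0%) · Signal – Fluo-8 calcium dye fluorescence, ex 470-495, em 515-575 nm · Incubation – 1-h 37 °C dye load, 5-s basal, 120-s post-compound reads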
# OXTR ag: agonists of human oxytocin receptor; P30559; CHO-OTR cells, Fluo-8 calcium fluorescence; normalized: DMSO 0%, oxytocin 100%; activation, % at 3 µM; 0.32% of 320,000 active;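 active = activation above the mean of all tested compounds plus 3 SD, cutoff set per screening run, cut at about 20% in these data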;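 note: peak over basal fluorescence ratio from a 100 s FLIPR kinetic read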
# V1aR agonist cf: human V1a receptor agonism, confirmation; shares compounds with V1aR counter; CHO-V1R cells, Fluo-8 calcium fluorescence, agonist; activation, % at 3 µM; 20% of 180 active;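 active = average activation exceeds primary screen hit cutoff, cut at about 21% in these data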;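 note: peak over basal fluorescence ratio during a 100 s FLIPR read; 0% = DMSO only wells and 100% = 3 nM vasopressin wells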
# OXTR ag counter: OXTR agonism, counter-screen for V1R agonists | shares compounds with V1aR counter | CHO-OTR cells, Fluo-8 calcium fluorescence, agonist | activation, % at 3 µM | 10% of 180 active | AID 434969;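 active = mean activation over three repeats above the cutoff from the earlier oxytocin receptor agonist screen, cut at about 20% in these data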;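 note: peak over minimum fluorescence ratio within a 100 second FLIPR read; 0% = DMSO only wells and 100% = oxytocin high control wells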
# Starred values were filed as active, the others as inactive; . = no result given.
SMILES,V1aR counter,zfTRPN1 agonist,OXTR potentiate,TRPML3 ag,OXTR ag,V1aR agonist cf,OXTR ag counter
Clc1ccc(-c2nnc(SCc3nc(-c4ccccc4)no3)o2)cc1,2.0,0.6,-8.4,0.0,-1.3,.,.
Cc1noc(C(F)(F)F)c1C(=O)NNC(=O)c1cccc(C(F)(F)F)c1,20.4*,0.2,-3.5,0.9,-1.2,0.9,-0.2
CCOC(=O)C(CC(=O)O)=C(c1ccccc1)c1ccccc1,20.9*,.,-13.5,.,0.0,-0.4,0.0
CN(C)c1ccc(C(=O)/C=C/c2ccc(Br)cc2)cc1,0.0,-0.1,-8.9,0.3,-0.9,.,.
O=C1/C(=C/c2ccc(O)c(O)c2)SC(=S)N1Nc1ccccc1,.,17.1,.,6.9,.,.,.
CC(C)C(NCC(=O)Nc1ccccc1C(=O)NC1CC1)c1ccccc1 (centres undefined),7.0,.,-10.7,.,0.5,.,.
COCc1nnc(SCC(=O)Nc2cccc(Cl)c2C)n1-c1ccccc1,0.3,-1.0,-7.0,0.2,1.5,.,.
CCC1Sc2ccc(S(=O)(=O)Nc3ccc(OC)cc3)cc2NC1=O (centres undefined),20.3*,.,-13.4,.,13.4,5.0,3.5
CN(C)CCCNCCCNC(=O)/C(=N\O)c1ccccc1,-0.3,1.6,-6.8,0.9,-0.6,.,.
O=C(c1ccccc1NS(=O)(=O)c1ccc(Cl)cc1)N1CCc2ccccc21,21.4*,-0.5,1.2,-0.4,-1.4,0.9,-0.1
Cc1ccc(S(=O)(=O)N2CC(C)N(C(=O)N3CCOCC3)C2C)cc1 (centres undefined),0.2,.,-5.3,.,0.6,.,.
N#C/C(=C\c1ccc(N2CCOCC2)c([N+](=O)[O-])c1)c1nc2ccccc2[nH]1,4.8,1.4,-7.3,0.6,2.1,.,.
N#C/C(=C\c1ccc(N2CCCCC2)o1)C(N)=O,7.1,4.2,-2.5,3.6,3.3,.,.
NS(=O)(=O)c1ccc(-c2ccc(/C=N/Nc3ccc(C(=O)O)cc3)o2)cc1,-0.1,3.1,-4.8,0.1,0.9,.,.
Cc1ccc(C(C)NC(=S)NCc2ccc(F)cc2)c(C)c1 (centres undefined),23.4*,.,-15.5,.,3.4,4.4,1.6
CCOc1cc(/C=C2\SC(=S)N(NS(=O)(=O)c3ccccc3)C2=O)ccc1O,11.9,.,-19.3,.,8.4,.,.
COc1ccccc1CN1C[C@@H]2C[C@@H](c3[nH]c4c(C)cccc4c3C)N3CCC[C@@]23C1=O,35.0*,-2.2,-15.4,-0.4,14.5,4.7,1.9
COCCN1C(=O)/C(=C/c2ccc(N3CCCC3)cc2)SC1=S,27.6*,10.9,-11.8,7.7,15.5,98.8*,76.2*
CCOc1ccc(CONS(=O)(=O)c2ccc(NC(C)=O)cc2)cc1Cl,23.0*,1.9,-18.7,1.1,11.3,9.1,7.6
Cc1cc(C)c2c(=O)n(CC(=O)NC3CCCC3)sc2n1,4.3,-0.1,-1.6,1.2,4.0,.,.
CCOc1ccc(NC(=O)c2cccc(NC(=O)c3ccccc3)c2)cc1,49.6*,.,-17.7,.,1.1,1.9,-1.0
O=C(CCCN=C1NS(=O)(=O)c2ccccc21)OCC(=O)c1ccc(Br)cc1,25.8*,.,-14.0,.,14.5,10.4,7.9
Cc1ccc(NC(=O)c2ccc(OC(=S)N3CCOCC3)cc2)cc1,26.2*,0.2,-12.8,1.4,3.5,0.0,0.2
COC(=O)C(/C=N/OCc1ccc([N+](=O)[O-])cc1)NC(=O)c1ccccc1 (centres undefined),24.7*,2.6,-29.4,3.2,13.8,10.7,18.4
COc1cccc(C(=O)Nc2ccc(C(=O)NCC3CCCO3)cc2)c1 (centres undefined),-1.1,.,-3.4,.,0.9,.,.
Cc1ccc2sc(N(CCCN(C)C)C(=O)CCS(=O)(=O)c3ccccc3)nc2c1C,24.3*,.,-11.5,.,15.0,2.1,7.0
COc1ccc(C(C)=O)cc1COC(=O)c1cccnc1SC,2.9,-2.3,-13.3,-0.7,-0.9,.,.
O=C(CSc1ncc(-c2ccc(F)cc2)n1Cc1ccco1)Nc1nccs1,28.6*,0.3,-33.9,-0.7,15.7,10.9,16.4
